This is a sample that favours compounds with a hit; in the whole collection about 2.8% have one here.
Rtt109 Vps75: inhibitors of Candida albicans Rtt109/Vps75 histone acetyltransferase. Q5AAJ8. purified Rtt109/Vps75, ThioGlo CoA-SH fluorescence, 4 h. inhibition, % at 34.9 µM. 330,000 tested, 0.16% active;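 active = inhibition of at least 50% in every replicate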
T cell modulator: T cell immune modulators affecting CD8 T cell-vesicle binding. 2C CD8+ T cell-vesicle binding, flow cytometry; hits give low values. response (vesicle binding), % at 7 µM. 330,000 tested, 0.068% active;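 active = response, share of CD8 T cells binding vesicles, and their 90th percentile fluorescence all below set limits, cut at about 80% in these data, passing the limit was not always enough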;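 note: values below 100% mean blocked vesicle binding to the CD8+ T cells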
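Test system: purified 2C TCR transgenic mouse naive CD8+ T cells. Probe or stimulus: QL9-peptide-loaded Drosophila micro-vesicles bearing Ld, ICAM-1 and B7-1. Incubation: binding step 1.5 h, 37 °C, antibody labelling 20 min, ice. Measured by: flow cytometry of vesicle-bound cells.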
GRIN3A LBD mod: modulates the human NR3A ligand-binding domain; NR3A LBD differential scanning fluorimetry, Tm shift; 0% = protein alone, 100% = glycine-bound protein; Tm shift relative to glycine control, % at 25 µM; 340,000 tested, 2.5% active;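 active = melting temperature shift of at least 10% of the positive control shift, at one fixed dose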
JMJD2C inh: blocks human GASC-1 demethylase activity. Q9H3R0. GST-JMJD2C(1-420) H3K9me3 demethylation, DELFIA europium. inhibition, % at 2.35 µM. 330,000 tested, 0.069% active. AID 2099;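 active = more than half of a compound's replicate wells show inhibition beyond 50%, single wells judged on their own value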;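 note: signal counts dimethyl H3K9 product captured on neutravidin plate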
Target sequence (Q9H3R0 1-420 limits assumed): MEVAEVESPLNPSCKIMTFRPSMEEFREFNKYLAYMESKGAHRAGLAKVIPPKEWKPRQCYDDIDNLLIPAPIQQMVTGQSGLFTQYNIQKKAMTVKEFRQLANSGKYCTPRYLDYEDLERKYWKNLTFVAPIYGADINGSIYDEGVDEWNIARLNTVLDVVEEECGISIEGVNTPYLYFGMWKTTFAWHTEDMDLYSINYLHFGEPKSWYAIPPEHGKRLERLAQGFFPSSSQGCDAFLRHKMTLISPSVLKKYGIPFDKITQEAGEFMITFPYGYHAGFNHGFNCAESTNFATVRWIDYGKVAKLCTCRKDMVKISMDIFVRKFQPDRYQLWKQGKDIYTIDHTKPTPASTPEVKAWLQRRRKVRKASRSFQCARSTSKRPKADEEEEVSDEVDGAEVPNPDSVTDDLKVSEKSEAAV
Of the large screens only hits and unclear results are named; the others gave an inactive call.

CCn1c2ccccc2c2cc(NC(=O)c3ccc(C)c([N+](=O)[O-])c3)ccc21	none
C[C@H]1CN([C@@H](C)CO)C(=O)Cc2cc(NS(C)(=O)=O)ccc2O[C@@H]1CN(C)Cc1ccc(Cl)c(Cl)c1	none (no result: JMJD2C inh)
Cc1ccc(C)c(N2CCN(C(=O)c3ccc(CS(=O)Cc4cccc(Cl)c4)o3)CC2)c1 (stereo not given)	none
CCC(C)NC(=O)Cn1cnc2sc(C)c(S(=O)(=O)N3CCN(c4ncccn4)CC3)c2c1=O (stereo not given)	GRIN3A LBD mod 14
O=C(NC(=S)Nc1ccc(N2CCCC2)cc1)c1ccc(F)cc1	none
O=C(Nc1ccc(F)cc1)Nc1cccc(Br)c1	GRIN3A LBD mod 43 (no result: Rtt109 Vps75)
O=C(Cc1ccccc1)Nn1c(O)c(/C=C2\C=Nc3ccccc32)sc1=S	GRIN3A LBD mod 25.7
COc1ccc(S(N)(=O)=O)cc1C(=O)NNC(=O)C1COc2ccccc2O1 (stereo not given)	none
CCCC(=O)Nc1ccccc1-c1nnn(CC(=O)Nc2ccc(OC)cc2)n1	none
O=C(O)c1c(C(=O)O)c(-c2ccc(Br)cc2)n2c1CSC2	GRIN3A LBD mod 13.5
CC(NC(=O)Cc1ccc(F)cc1)c1ccccc1 (stereo not given)	T cell modulator 64.4
CCN1C2=NCCCN2c2ccccc21	GRIN3A LBD mod 11
COc1ccc(S(=O)(=O)NNC(=O)c2cc3cc4ccccc4nc3s2)cc1	GRIN3A LBD mod 28.9
N#CCC(=O)Nc1ccc(C(=O)OC(C(=O)Nc2ccc([N+](=O)[O-])cc2Br)c2ccccc2)cc1 (stereo not given)	GRIN3A LBD mod 12 (no result: T cell modulator, JMJD2C inh)
CCCCNC(=O)CC1Nc2ccccc2NC1=O (stereo not given)	GRIN3A LBD mod 20
CCN(CC)C(=O)c1[nH]cnc1C(=O)Nc1ccc(C)cc1	none
COc1ccc(/C=N/NC(=O)c2ccc(NC(=O)c3ccccc3Br)cc2)cc1	GRIN3A LBD mod 27
Cc1ccc(NC(=O)c2ccc(Nc3ccccc3F)nc2)cc1	GRIN3A LBD mod 30
COC(=O)c1ccc(NC(=O)Nc2cccc(F)c2)cc1	GRIN3A LBD mod 30
O=C(Nc1ccc(Br)cc1)c1ccccc1Br	none
O=C(Cn1nnc(-c2ccccc2)n1)N/N=C/c1cc([N+](=O)[O-])c(Cl)cc1Cl	GRIN3A LBD mod 16
O=C(Nc1ccc(Cl)cc1)Nc1ccc2c(c1)OCO2	none
COc1ccc(NC(=O)c2cc(-c3ccccc3Cl)on2)cc1	GRIN3A LBD mod 37
O=C(OC(C(=O)Nc1ccc(Cl)cc1C(F)(F)F)c1ccccc1)C1=COCCO1 (stereo not given)	none
O=C(CC1Nc2ccccc2NC1=O)Nc1cc(Cl)cc(Cl)c1 (stereo not given)	GRIN3A LBD mod 29
Cc1cc(-c2nc(C)c(-c3nnc(SCC(=O)Nc4cc(Cl)cc(Cl)c4)n3C)s2)no1	none
CCOc1ccc(NC(=O)C(C)Oc2ccccc2C(=O)Nc2ccc(C)c(Cl)c2)cc1 (stereo not given)	GRIN3A LBD mod 26
Oc1ccc(C[C@H]2CNC(=S)N2CC2CCCN2C[C@H](Cc2ccc(O)cc2)N2C[C@H](Cc3ccc(O)cc3)N(CC3CCCCC3)C2=S)cc1 (stereo not given in full)	GRIN3A LBD mod 19 (no result: T cell modulator, JMJD2C inh)
CCOc1ccc(Nc2ncnc3c2cnn3Cc2ccccc2)cc1	none
COc1cc(/C=C2\S/C(=N/S(=O)(=O)c3ccc(C)cc3)NC2=O)c([N+](=O)[O-])cc1OC	none
COc1ccc(/C=N/OC(=O)Nc2ccc(Cl)cc2)c(OC)c1	GRIN3A LBD mod 10 (no result: Rtt109 Vps75)
O=C(O)Cn1c2c(c3ccccc31)CSc1ccc(Cl)cc1-2	none
Cc1nnc(N/N=C/c2ccc(-c3ccccc3F)o2)n1N	none
Cc1cccc2sc(NC(=O)c3ccc(Cl)s3)nc12	none
COc1cc(OC)cc(C(=O)NCC2CCCN(Cc3ccc(SC)cc3)C2)c1 (stereo not given)	none
Cc1ccc(CNC(=O)c2nnn(CC(=O)Nc3cccc(C)c3C)c2N)cc1	none
Cc1nn(C)c(C(=O)Nc2cccc(CN3CCOCC3)c2)c1Br	none
O=C(Nc1ccc(F)cc1)c1ccccc1F	none (no result: Rtt109 Vps75)
Cc1ccc(C)c(S(=O)(=O)N2CCN(C(=O)[C@H](Cc3ccccc3)NC(=O)c3ccco3)CC2)c1	none
CCOC(=O)c1ccc(NS(=O)(=O)c2ccc(Cl)nc2)cc1	none (no result: Rtt109 Vps75, GRIN3A LBD mod)
O=[N+]([O-])c1ccc(N/N=C/c2cn(-c3ccccc3)nc2-c2ccccc2)cc1	GRIN3A LBD mod 41
O=C1c2ccccc2C(=O)c2cc(N3CCCCC3)ccc21	GRIN3A LBD mod 38.3 (no result: T cell modulator, JMJD2C inh)
Cc1ccc(NC(=O)CN(C)C(=O)CSc2ccccc2F)cc1	none
